# Assay outcomes as filed in PubChem BioAssay.
# 5-HT1A blocker: 5-HT1a (human) receptor antagonism; P08908; CHO 5-HT1a Ga15 NFAT-bla reporter, antagonist mode; inhibition, % at 10 µM; hit rate 0.68% among 62,000; AID 612;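 active = inhibition above the mean of all tested compounds plus 3 SD, cut at about 43% in these data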;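 note: receptor stimulated by 5-CT agonist at 100 nM near EC80; beta-lactamase reporter measured by ratiometric fluorescence of a cleavable substrate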
# 5HT1E antag: blocks the human 5-HT1E serotonin receptor | P28566 | CHO 5-HT1E Ga15 NFAT-bla reporter, FRET, antagonist | inhibition, % at 6 µM | hit rate 0.99% among 65,000 | AID 571;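 active = inhibition above a set limit, the mean inhibition across every tested compound plus 3 SD, cut at about 29% in these data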;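 note: signal is the 460 over 535 nm emission ratio of beta-lactamase substrate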
# Target sequence (P28566 whole entry, looked up): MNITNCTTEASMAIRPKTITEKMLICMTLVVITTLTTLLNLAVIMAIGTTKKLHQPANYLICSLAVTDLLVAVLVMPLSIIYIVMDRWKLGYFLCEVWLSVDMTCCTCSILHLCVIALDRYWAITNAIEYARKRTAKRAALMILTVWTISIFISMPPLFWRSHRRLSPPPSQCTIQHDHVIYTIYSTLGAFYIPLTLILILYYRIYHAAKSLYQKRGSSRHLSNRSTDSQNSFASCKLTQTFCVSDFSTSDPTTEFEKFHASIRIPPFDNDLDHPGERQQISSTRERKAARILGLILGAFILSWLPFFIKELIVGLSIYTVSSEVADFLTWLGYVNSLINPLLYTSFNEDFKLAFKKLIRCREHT
# SK-BR-3 tox 24h: SK-BR-3 proliferation inhibitors. hit rate 0.47% among 41,000. AID 847. SK-BR-3 viability, CellTiter-Glo ATP luminescence, 24 h; hits give low values. viability, % at 10 µM;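 active = viability at or below the median of all test compounds minus 3 SD, in both replicates if run twice, cut at about 45% in these data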
# 5HT1E ag: agonists of human 5-HT1E serotonin receptor. P28566. CHO 5-HT1E Ga15 NFAT-bla reporter, FRET; 0% DMSO wells, 100% control agonist wells. activation, % at 6 µM. hit rate 0.69% among 65,000;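 active = activation above a set limit, the screen-wide mean activation plus 3 SD, cut at about 8.5% in these data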
# HEK293 NFkB inh: inhibitors of the PMA/ionomycin-induced NF-kB reporter in HEK293 cells | HEK-293 NF-kB luciferase reporter, luminescence | inhibition, % at 3 µM | hit rate 0.21% among 62,000 | AID 465;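 active = inhibition above the mean of all tested compounds plus 3 SD, cut at about 40% in these data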
#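 Timing: 1 h pretreatment, 16 h stimulation, 37 °C; system: HEK-293 cells with stable firefly luciferase reporter driven by four HIV NF-kB elements; doses: 3 µM once, 0.30% DMSO; measured by: luciferase luminescence; control set: DMSO and 10 µM reference inhibitor; repeats: single test; reagent: PMA plus ionomycin mix as NF-kB-activating stimulus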
# 5HT1a ag: agonists of human 5-HT1a serotonin receptor; CHO 5-HT1a Ga15 NFAT-bla reporter, FRET ratio; 0% basal, 100% maximal reference agonist; activation, % at 10 µM; P08908; AID 567; hit rate 0.56% among 65,000;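 active = activation above the screen-wide mean activation plus 3 SD, cut at about 19% in these data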
# A number is an active result; i = inactive; nt = no result given. The list is not random: actives were taken first. Their share in the collection is about 2.9%.
SMILES,5-HT1A blocker,5HT1E antag,SK-BR-3 tox 24h,5HT1E ag,HEK293 NFkB inh,5HT1a ag
CCCCn1c(NC(=O)c2ccccc2)c(C#N)c2nc3ccccc3nc21,i,i,nt,i,i,i
COc1cc(C)nc(N(C)S(=O)(=O)c2ccccc2Cl)n1,nt,i,i,i,nt,i
CCCN1CCC(N2CCN(c3ccccc3OC)CC2)CC1,63.3,i,nt,i,i,i
O=C(CN(C(=O)CSc1nnc(COc2ccccc2)o1)c1ccc(F)cc1)NC1CCCC1,i,i,i,i,i,40
COc1ccc(C(=O)N2CCN(C(=O)c3cc(OC)c(OC)c(OC)c3)CC2)cc1,i,i,i,i,i,i
C=CCOc1nc(N2CCCC2)nc(N2CCCC2)n1,i,i,nt,i,i,i
CC(=O)N(CC(C)(C)CC=C(C)C)c1ccccc1,i,i,i,i,i,i
CC1CCN(c2ccc(C(=O)O)cc2N)CC1,i,i,43,i,i,i
O=C(Cc1cccs1)Nc1nc2ccccc2s1,i,i,i,i,i,64
COc1ccc(OC)c(C2CC(=O)c3c([nH]c(C(=O)OCC4CCCO4)c3C)C2)c1 (stereo not drawn),i,i,nt,i,i,i
CCN(CCNC(=O)Cn1c(=O)sc2ccccc21)c1ccccc1,i,i,nt,i,i,i
CC(=O)N1CCN(c2ccc(NCc3ccc4c(c3)OCO4)cc2)CC1,i,i,i,i,i,42.7
CCOC(=O)C1=C(N)Oc2cc(C)n(CCc3ccc(OC)c(OC)c3)c(=O)c2C1c1cccnc1 (stereo not drawn),i,30.5,i,i,i,i
CC(C)(C)c1cc(NC(=O)c2cc(F)c(F)c(F)c2F)no1,i,i,nt,i,i,i
CC(C)C[C@H](N)c1nnc(S(=O)(=O)Cc2ccc(F)cc2)o1,88,43,33,i,i,i
Cc1noc(C)c1CSc1nc2sc(C)c(C)c2c(=O)n1C1CCCC1,i,i,nt,i,i,i
C=CCn1c2ccccc2c2nnc(SCCCn3c(=O)[nH]c4ccccc43)nc21,47.6,i,i,i,i,i
COCc1cc(C)nc(SCC(=O)Nc2cccc3cccnc23)c1C#N,i,42.1,nt,i,i,i
COc1ccc(-n2c(N)c(Br)c(=O)[nH]c2=O)cc1,i,i,i,i,i,i
O=C(NCC(c1cccs1)N1CCOCC1)c1cc2ccccc2o1 (stereo not drawn),i,i,i,i,i,i
CN(c1ccccc1)c1nc(N2CCCC2)nc(-n2ccnc2)n1,52.9,i,i,i,i,i
CCOC(=O)C1=C(C)Nc2nc(SCC)[nH]c(=O)c2C1c1ccncc1 (stereo not drawn),i,i,i,i,i,i
COc1ccccc1N1CCN(CCOc2c(OC)cccc2OC)CC1,nt,i,i,30.3,nt,i
COCCCn1cnc2c(c1=O)c1nc3ccccc3nc1n2CCc1ccccc1,nt,i,i,i,nt,i
CC(C)Nc1nc(-c2ccccc2)nc(-n2ccnc2)n1,i,30,nt,i,i,i
SMILES,5-HT1A blocker,5HT1E antag,SK-BR-3 tox 24h,5HT1E ag,HEK293 NFkB inh,5HT1a ag
Cc1ccc(C)c(Cn2c(CN(C)Cc3ccccc3)nc3c2c(=O)n(C)c(=O)n3C)c1,i,i,nt,i,i,i
CCCOc1ccccc1Cn1c(=O)oc2ccc(C)cc21,44,i,nt,i,i,i
Cc1ccc(NC(=O)CCn2cccc2)cc1Cl,i,i,nt,i,i,i
Cc1ccc2oc(=O)n(CCOc3ccccc3Cl)c2c1,i,32,nt,i,i,i
O=C(CSc1nc2ccccc2o1)Nc1nc2ccccc2s1,i,i,i,i,i,i
COc1ccc(OC)c(C2C(C(C)=O)=C(O)C(=O)N2CCN2CCOCC2)c1 (stereo not drawn),i,i,nt,i,i,i
COC(=O)c1ccc(Oc2nc3ccccc3n3c(C)nnc23)cc1,nt,i,i,i,nt,i
O=C(CN1CCOCC1)Nc1cccc(Cl)c1Cl,i,i,nt,i,i,i
COc1ccccc1N1CCN(CCNC(=O)Nc2cccc(C)c2C)CC1,i,i,i,i,i,40.5
